Source: ChEMBL document CHEMBL1138179, “Discovery of a novel nonphosphorylated pentapeptide motif displaying high affinity for Grb2-SH2 domain by the utilization of 3'-substituted tyrosine derivatives” (J Med Chem, 2006)
Numbered stars: 1 amine (or outer) side, 2 acyl side, 3 side chain; on linkers, the order of the positions; unused ones are H or OH. Bridge positions count the residues as written; N and C are the ends. Square brackets hold non-standard residues; d marks the D form. Peptide text beside a SMILES is read from it. Tyr(3-NO2) = N[C@@H](Cc1ccc(O)c([N+](=O)[O-])c1)C(=O)O; X1 = O=C(O)c1cc(C[C@H](N[*:1])C(=O)[*:2])ccc1O; Tyr(3-OMe) = COc1cc(C[C@H](N)C(=O)O)ccc1O; Tyr(3-NH2) = Nc1cc(C[C@H](N)C(=O)O)ccc1O; Dopa = N[C@@H](Cc1ccc(O)c(O)c1)C(=O)O; Gla = N[C@@H](CC(C(=O)O)C(=O)O)C(=O)O; Aad = N[C@@H](CCCC(=O)O)C(=O)O; Ac6c = NC1(C(=O)O)CCCCC1; Ava = NCCCCC(=O)O; βAla = NCCC(=O)O

Columns and labels:
[1] = biological target: Growth factor receptor-bound protein 2 (Homo sapiens, UniProt P62993); assay: Inhibition of recombinant GRB2-SH2 domain
Method in brief: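 Competitive SPR (BIAcore 3000): inhibitor premixed with recombinant Grb2-SH2 protein; binding at equilibrium measured to immobilized biotinylated SHC pTyr317 phosphopeptide (biotinyl-DDPS-pY-VNVQ). IC50 = concentration giving half-maximal competition; mean of at least two independent experiments.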

MDA-MB-453 = assay: cells; settings: Homo sapiens

Structure (SMILES) | IC50 [1] [µM] | IC50 (MDA-MB-453) [µM]
CC(C)C[C@@H]1NC(=O)[C@H](CC(C(=O)O)C(=O)O)NC(=O)C[S+]([O-])C[C@H](C(N)=O)NC(=O)CCNC(=O)[C@H](CC(N)=O)NC(=O)C2(CCCCC2)NC(=O)[C@H](Cc2ccc(O)c(N)c2)NC1=O (stereo partly drawn) | 11.2 | 
CC(C)C[C@@H]1NC(=O)[C@H](CC(C(=O)O)C(=O)O)NC(=O)C[S+]([O-])C[C@@H](C(N)=O)NC(=O)CCCCNC(=O)[C@H](CC(N)=O)NC(=O)C2(CCCCC2)NC(=O)[C@H](Cc2ccc(O)c(N)c2)NC1=O (stereo partly drawn) | 0.058 | 0.019
CC(C)C[C@@H]1NC(=O)[C@H](CC(C(=O)O)C(=O)O)NC(=O)C[S+]([O-])C[C@H](C(N)=O)NC(=O)[C@H](CC(N)=O)NC(=O)C2(CCCCC2)NC(=O)[C@H](Cc2ccc(O)c(N)c2)NC1=O (stereo partly drawn) | 200 | 
CC(C)C[C@@H]1NC(=O)[C@H](CC(C(=O)O)C(=O)O)NC(=O)C[S+]([O-])C[C@H](C(N)=O)NC(=O)CCCCNC(=O)[C@H](CC(N)=O)NC(=O)C2(CCCCC2)NC(=O)[C@H](Cc2ccc(O)c(N)c2)NC1=O (stereo partly drawn) | 1.55 | 
CC(C)C[C@@H]1NC(=O)[C@H](CCCC(=O)O)NC(=O)C[S+]([O-])C[C@@H](C(N)=O)NC(=O)CCCCNC(=O)[C@H](CC(N)=O)NC(=O)C2(CCCCC2)NC(=O)[C@H](Cc2ccc(O)cc2)NC1=O (stereo partly drawn) | 77 | 
CC(C)C[C@@H]1NC(=O)[C@H](CCCC(=O)O)NC(=O)C[S+]([O-])C[C@H](C(N)=O)NC(=O)CCCCNC(=O)[C@H](CC(N)=O)NC(=O)C2(CCCCC2)NC(=O)[C@H](Cc2ccc(O)c(C(=O)O)c2)NC1=O (stereo partly drawn) | 212 | 
COc1cc(C[C@@H]2NC(=O)[C@H](CC(C)C)NC(=O)[C@H](CCCC(=O)O)NC(=O)C[S+]([O-])C[C@@H](C(N)=O)NC(=O)CCCCNC(=O)[C@H](CC(N)=O)NC(=O)C3(CCCCC3)NC2=O)ccc1O (stereo partly drawn) | 97 | 
CC(C)C[C@@H]1NC(=O)[C@H](CC(C(=O)O)C(=O)O)NC(=O)C[S+]([O-])C[C@@H](C(N)=O)NC(=O)[C@H](CC(N)=O)NC(=O)C2(CCCCC2)NC(=O)[C@H](Cc2ccc(O)c(N)c2)NC1=O (stereo partly drawn) | 9.7 | 
CC(C)C[C@@H]1NC(=O)[C@H](CC(C(=O)O)C(=O)O)NC(=O)C[S+]([O-])C[C@@H](C(N)=O)NC(=O)CCNC(=O)[C@H](CC(N)=O)NC(=O)C2(CCCCC2)NC(=O)[C@H](Cc2ccc(O)c(N)c2)NC1=O (stereo partly drawn) | 0.36 | 
CC(C)C[C@@H]1NC(=O)[C@H](CCCC(=O)O)NC(=O)C[S+]([O-])C[C@H](C(N)=O)NC(=O)CCCCNC(=O)[C@H](CC(N)=O)NC(=O)C2(CCCCC2)NC(=O)[C@H](Cc2ccc(O)c(O)c2)NC1=O (stereo partly drawn) | 550 | 
CC(C)C[C@@H]1NC(=O)[C@H](CCCC(=O)O)NC(=O)C[S+]([O-])C[C@@H](C(N)=O)NC(=O)CCCCNC(=O)[C@H](CC(N)=O)NC(=O)C2(CCCCC2)NC(=O)[C@H](Cc2ccc(O)c(O)c2)NC1=O (stereo partly drawn) | 87 | 
CC(C)C[C@@H]1NC(=O)[C@H](CCCC(=O)O)NC(=O)C[S+]([O-])C[C@@H](C(N)=O)NC(=O)CCCCNC(=O)[C@H](CC(N)=O)NC(=O)C2(CCCCC2)NC(=O)[C@H](Cc2ccc(O)c([N+](=O)[O-])c2)NC1=O (stereo partly drawn) | 25 | 
CC(C)C[C@@H]1NC(=O)[C@H](CCCC(=O)O)NC(=O)C[S+]([O-])C[C@@H](C(N)=O)NC(=O)CCCCNC(=O)[C@H](CC(N)=O)NC(=O)C2(CCCCC2)NC(=O)[C@H](Cc2ccc(O)c(N)c2)NC1=O (stereo partly drawn) | 3.9 | 
CC(C)C[C@@H]1NC(=O)[C@H](CCCC(=O)O)NC(=O)C[S+]([O-])C[C@H](C(N)=O)NC(=O)CCCCNC(=O)[C@H](CC(N)=O)NC(=O)C2(CCCCC2)NC(=O)[C@H](Cc2ccc(O)c([N+](=O)[O-])c2)NC1=O (stereo partly drawn) | 265 | 
COc1cc(C[C@@H]2NC(=O)[C@H](CC(C)C)NC(=O)[C@H](CCCC(=O)O)NC(=O)C[S+]([O-])C[C@H](C(N)=O)NC(=O)CCCCNC(=O)[C@H](CC(N)=O)NC(=O)C3(CCCCC3)NC2=O)ccc1O (stereo partly drawn) | > 1000 | 
CC(C)C[C@@H]1NC(=O)[C@H](CCCC(=O)O)NC(=O)CSC[C@@H](C(N)=O)NC(=O)CCCCNC(=O)[C@H](CC(N)=O)NC(=O)C2(CCCCC2)NC(=O)[C@H](Cc2ccc(O)c(O)c2)NC1=O ({CH2CO}-[Aad]L[Dopa][Ac6c]N[Ava]C-NH2; thioether N-7) | 135 | 
COc1cc(C[C@@H]2NC(=O)[C@H](CC(C)C)NC(=O)[C@H](CCCC(=O)O)NC(=O)CSC[C@@H](C(N)=O)NC(=O)CCCCNC(=O)[C@H](CC(N)=O)NC(=O)C3(CCCCC3)NC2=O)ccc1O ({CH2CO}-[Aad]L[Tyr(3-OMe)][Ac6c]N[Ava]C-NH2; thioether N-7) | 245 | 
CC(C)C[C@@H]1NC(=O)[C@H](CC(C(=O)O)C(=O)O)NC(=O)CSC[C@@H](C(N)=O)NC(=O)[C@H](CC(N)=O)NC(=O)C2(CCCCC2)NC(=O)[C@H](Cc2ccc(O)c(N)c2)NC1=O ({CH2CO}-[Gla]L[Tyr(3-NH2)][Ac6c]NC-NH2; thioether N-6) | 22.5 | 
CC(C)C[C@@H]1NC(=O)[C@H](CC(C(=O)O)C(=O)O)NC(=O)CSC[C@@H](C(N)=O)NC(=O)CCNC(=O)[C@H](CC(N)=O)NC(=O)C2(CCCCC2)NC(=O)[C@H](Cc2ccc(O)c(N)c2)NC1=O ({CH2CO}-[Gla]L[Tyr(3-NH2)][Ac6c]N[βAla]C-NH2; thioether N-7) | 1.02 | 

Continued, values first:

IC50 [1] [µM] | IC50 (MDA-MB-453) [µM] | Structure (SMILES)
14 |  | CC(C)C[C@@H]1NC(=O)[C@H](CCCC(=O)O)NC(=O)C[S+]([O-])C[C@H](C(N)=O)NC(=O)CCCCNC(=O)[C@H](CC(N)=O)NC(=O)C2(CCCCC2)NC(=O)[C@H](Cc2ccc(O)c(N)c2)NC1=O (stereo partly drawn)
1000 |  | CC(C)C[C@@H]1NC(=O)[C@H](CCCC(=O)O)NC(=O)C[S+]([O-])C[C@H](C(N)=O)NC(=O)CCCCNC(=O)[C@H](CC(N)=O)NC(=O)C2(CCCCC2)NC(=O)[C@H](Cc2ccc(O)cc2)NC1=O (stereo partly drawn)
16 |  | CC(C)C[C@@H]1NC(=O)[C@H](CCCC(=O)O)NC(=O)C[S+]([O-])C[C@@H](C(N)=O)NC(=O)CCCCNC(=O)[C@H](CC(N)=O)NC(=O)C2(CCCCC2)NC(=O)[C@H](Cc2ccc(O)c(C(=O)O)c2)NC1=O (stereo partly drawn)
93 |  | CC(C)C[C@@H]1NC(=O)[C@H](CCCC(=O)O)NC(=O)CSC[C@@H](C(N)=O)NC(=O)CCCCNC(=O)[C@H](CC(N)=O)NC(=O)C2(CCCCC2)NC(=O)[C@H](Cc2ccc(O)cc2)NC1=O ({CH2CO}-[Aad]LY[Ac6c]N[Ava]C-NH2; thioether N-7)
8.9 |  | CC(C)C[C@@H]1NC(=O)[C@H](CCCC(=O)O)NC(=O)CSC[C@@H](C(N)=O)NC(=O)CCCCNC(=O)[C@H](CC(N)=O)NC(=O)C2(CCCCC2)NC(=O)[C@H](Cc2ccc(O)c(N)c2)NC1=O ({CH2CO}-[Aad]L[Tyr(3-NH2)][Ac6c]N[Ava]C-NH2; thioether N-7)
182 |  | CC(C)C[C@@H]1NC(=O)[C@H](CCCC(=O)O)NC(=O)CSC[C@@H](C(N)=O)NC(=O)CCCCNC(=O)[C@H](CC(N)=O)NC(=O)C2(CCCCC2)NC(=O)[C@H](Cc2ccc(O)c([N+](=O)[O-])c2)NC1=O ({CH2CO}-[Aad]L[Tyr(3-NO2)][Ac6c]N[Ava]C-NH2; thioether N-7)
88 |  | CC(C)C[C@@H]1NC(=O)[C@H](CCCC(=O)O)NC(=O)CSC[C@@H](C(N)=O)NC(=O)CCCCNC(=O)[C@H](CC(N)=O)NC(=O)C2(CCCCC2)NC(=O)[C@H](Cc2ccc(O)c(C(=O)O)c2)NC1=O ({CH2CO}-[Aad]L[X1][Ac6c]N[Ava]C-NH2; thioether N-7)
0.19 |  | CC(C)C[C@@H]1NC(=O)[C@H](CC(C(=O)O)C(=O)O)NC(=O)CSC[C@@H](C(N)=O)NC(=O)CCCCNC(=O)[C@H](CC(N)=O)NC(=O)C2(CCCCC2)NC(=O)[C@H](Cc2ccc(O)c(N)c2)NC1=O ({CH2CO}-[Gla]L[Tyr(3-NH2)][Ac6c]N[Ava]C-NH2; thioether N-7)
